Assay outcomes deposited in PubChem by several laboratories.
A selection: hits, their analogues and other compounds. The true share with any hit is near 2%.
PvdQ inh – blocks Pseudomonas aeruginosa PvdQ acylase activity | purified PvdQ acylase, fluorescence plate reader | AID 488965 | inhibition, % at 10 µM | hit rate 0.063% among 340,000; in the data active means inhibition above about 30%, passing the limit was not always enough;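 further: 0% = vehicle neutral wells and 100% = reference inhibitor wells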
VIM-2 inhibitor – blocks Pseudomonas aeruginosa VIM-2 metallo-beta-lactamase | AID 1527 | inhibition, % at 5.6 µM | purified VIM-2, nitrocefin hydrolysis, epi-absorbance fluorescence | hit rate 0.89% among 290,000;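 active means inhibition above the mean of all tested compounds plus 3 SD, cutoff set per screening run, cut at about 7.5% in these data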;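 further: red hydrolysis product quenches plate fluorescence so inhibitors raise well fluorescence; 0% = enzyme with DMSO and 100% = DMSO without enzyme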
MIN6 prolif – inducers of beta-cell replication in MIN6 cells; proliferation, % at 10 µM; hit rate 0.29% among 330,000; MIN6 cells proliferation, ATPlite luminescence, 48 h; cells starved in 0.2% serum; 100% = growth in 10% serum;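 active means compounds whose signal lies at least 3.5 SD above the mean of all wells on their plate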;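 further: 0% = DMSO-treated cells in low-serum medium and 100% = 10% serum control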
HKDC1 inhibitor – blocks human hexokinase HKDC1 activity | Q2TB90 | recombinant HKDC1, G6PDH/diaphorase resazurin coupled fluorescence | inhibition, % at 20 µM | hit rate 0.16% among 340,000 | AID 493160;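 active means inhibition above about 35% when tested at 20 µM, limit read from the data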;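 further: plate controls were DMSO wells with enzyme for no effect and DMSO wells lacking enzyme for full effect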
Target sequence (Q2TB90 whole entry, looked up): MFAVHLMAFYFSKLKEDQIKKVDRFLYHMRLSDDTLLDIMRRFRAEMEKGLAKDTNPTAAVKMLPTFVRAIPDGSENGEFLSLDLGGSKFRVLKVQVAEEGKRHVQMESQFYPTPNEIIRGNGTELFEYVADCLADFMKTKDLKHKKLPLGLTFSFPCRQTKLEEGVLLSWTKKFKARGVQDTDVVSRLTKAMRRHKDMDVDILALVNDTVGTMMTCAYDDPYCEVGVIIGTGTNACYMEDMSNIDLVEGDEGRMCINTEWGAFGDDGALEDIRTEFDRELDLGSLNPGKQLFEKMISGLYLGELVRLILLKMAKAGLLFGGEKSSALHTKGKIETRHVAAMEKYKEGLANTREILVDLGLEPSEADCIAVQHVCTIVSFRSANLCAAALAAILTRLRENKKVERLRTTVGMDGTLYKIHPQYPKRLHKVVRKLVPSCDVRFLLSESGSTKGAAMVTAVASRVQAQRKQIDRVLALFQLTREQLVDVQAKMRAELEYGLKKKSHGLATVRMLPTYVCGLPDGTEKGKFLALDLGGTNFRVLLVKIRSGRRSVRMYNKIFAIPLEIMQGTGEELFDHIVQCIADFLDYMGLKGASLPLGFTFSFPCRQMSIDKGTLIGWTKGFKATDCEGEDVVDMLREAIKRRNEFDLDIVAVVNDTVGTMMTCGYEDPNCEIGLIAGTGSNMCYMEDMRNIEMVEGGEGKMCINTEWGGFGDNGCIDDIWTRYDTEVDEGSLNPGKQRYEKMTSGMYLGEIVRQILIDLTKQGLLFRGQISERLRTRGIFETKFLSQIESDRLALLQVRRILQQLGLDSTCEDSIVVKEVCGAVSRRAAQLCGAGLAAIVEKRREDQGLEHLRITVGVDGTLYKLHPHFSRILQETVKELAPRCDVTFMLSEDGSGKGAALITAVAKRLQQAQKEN
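Test system: Recombinant HKDC1 (HK5) hexokinase enzyme, produced in-house | Input: HKDC1 at 5 µg/mL | Buffer or medium: Tris pH 8.0 buffer with MgCl2, Tween-20, BSA, BME | Schedule: 90 min reaction incubation at room temperature, dark | Technique: Resazurin-to-resorufin fluorescence via G6PDH and diaphorase coupling, 525/613 nm | Controls: DMSO wells with and without enzyme mix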
IMP-1 inh – inhibitors of Pseudomonas aeruginosa IMP-1 metallo-beta-lactamase; purified IMP-1, nitrocefin hydrolysis, epi-absorbance fluorescence; inhibition, % at 5.6 µM; hit rate 0.45% among 290,000; AID 1556;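 active means inhibition above the mean plus 3 SD of all compounds in the same screening run, cut at about 4.5% in these data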;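 further: 0% = IMP-1 with DMSO and 100% = DMSO wells lacking enzyme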
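System: purified IMP-1 / Input: IMP-1 dispensed at 0.2 nM / Medium: 50 mM HEPES pH 7.1, 50 µM ZnSO4, 0.05% Brij 35 / Timing: 15 min enzyme–compound preincubation, then 25 min nitrocefin reaction, 25 °C / Technique: plate fluorescence quenching by hydrolysis product, ex 480/em 530 nm / Repeats: singlicate testing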
ATG4B inhibitor – blocks human ATG4B protease cleavage of LC3 substrate; Q9Y4P1; ATG4B cleavage of LC3-PLA2, NBD-HPC fluorescence, 1 h; inhibition, % at 8.33 µM; hit rate 0.51% among 340,000; AID 504462; in the data active means inhibition above about 40%
ATG4B conf – confirmation of human ATG4B inhibitors; shares compounds with ATG4B inhibitor; ATG4B protease fluorescent substrate cleavage assay; inhibition, % at 8.33 µM; hit rate 92% among 320; AID 504757; in the data active means inhibition above about 39%
PLA2 counter – PLA2 (human) inhibition in ATG4B counter-screen; shares compounds with ATG4B inhibitor; hit rate 66% among 1,600; purified PLA2, NBD-C6-HPC fluorescence, 45 min; inhibition, % at 8.33 µM; in the data active means inhibition above about 50%
Starred values were filed as active, the others as inactive.

What do the screens show for `CC1=C(C(=O)Nc2cccc(C(=O)NCc3ccccc3C)c2)SCCO1`?
PvdQ inh: 3; VIM-2 inhibitor: -1; MIN6 prolif: 2; HKDC1 inhibitor: -3; IMP-1 inh: -1; ATG4B inhibitor: 54*; PLA2 counter: 64*

What do the screens show for `CC(C)c1ccc(NC2CCCN(C(=O)c3ccsc3)C2)cc1` (stereo not drawn)?
PvdQ inh: -6; VIM-2 inhibitor: -3; MIN6 prolif: -1; HKDC1 inhibitor: 7; IMP-1 inh: -1; ATG4B inhibitor: 77*; PLA2 counter: 78*

How did NC(=O)Cc1ccc(Nc2nnc(-c3ccccc3)c3ccccc23)cc1 do in these assays?
PvdQ inh: 1; VIM-2 inhibitor: 2; MIN6 prolif: -2; HKDC1 inhibitor: -5; IMP-1 inh: -2; ATG4B inhibitor: 82*; PLA2 counter: 82*

What do the screens show for `Cc1ccccc1NC(=O)CN1C(=O)S/C(=C\c2ccc(-c3cc(C(=O)O)ccc3C)o2)C1=O`?
PvdQ inh: 2; VIM-2 inhibitor: -3; MIN6 prolif: 0; HKDC1 inhibitor: 20; IMP-1 inh: -3; ATG4B inhibitor: 42*; ATG4B conf: 55*; PLA2 counter: 21

What do the screens show for `O=C(NCCNc1ccc([N+](=O)[O-])cc1)c1cccs1`?
PvdQ inh: -1; VIM-2 inhibitor: -2; MIN6 prolif: -2; HKDC1 inhibitor: 9; IMP-1 inh: -5; ATG4B inhibitor: -6

Results for CC(=O)N1c2ccc(S(=O)(=O)N3CCCC3)cc2CC1C(=O)NCc1ccccc1F (stereo not drawn) ?
PvdQ inh: 0; VIM-2 inhibitor: -4; MIN6 prolif: -3; HKDC1 inhibitor: -9; IMP-1 inh: -1; ATG4B inhibitor: -3

How did CC1CCC(NC(=O)CCS(=O)(=O)c2ccc3c(c2)CCN3C(=O)C2CC2)CC1 (stereo not drawn) do in these assays?
PvdQ inh: 7; VIM-2 inhibitor: 1; MIN6 prolif: -1; HKDC1 inhibitor: -4; IMP-1 inh: 0; ATG4B inhibitor: -10

How did Oc1c(Br)cc(Br)cc1C=Nc1ccc2c(c1)OCO2 do in these assays?
PvdQ inh: -12; VIM-2 inhibitor: -4; MIN6 prolif: -5; HKDC1 inhibitor: 11; IMP-1 inh: 2; ATG4B inhibitor: 63*; ATG4B conf: 48*; PLA2 counter: 17

Results for CCCn1nc([N+](=O)[O-])c(C(C#N)c2nc3ccccc3s2)c(Cl)c1=O (stereo not drawn) ?
PvdQ inh: 8; VIM-2 inhibitor: -5; MIN6 prolif: -6; HKDC1 inhibitor: 14; IMP-1 inh: -8; ATG4B inhibitor: 84*; PLA2 counter: 85*

Results for CCc1nnc(NS(=O)(=O)c2ccc(N/C=C\C(=O)c3ccc4ccccc4c3)cc2)s1 ?
PvdQ inh: -6; VIM-2 inhibitor: 1; MIN6 prolif: -5; HKDC1 inhibitor: 2; IMP-1 inh: -2; ATG4B inhibitor: 50*; ATG4B conf: 59*; PLA2 counter: 11

Results for CCOC(=O)c1c(C)[nH]c(C(=O)COC(=O)CNC(=O)c2ccc(Br)cc2)c1C ?
PvdQ inh: 1; VIM-2 inhibitor: 2; MIN6 prolif: 4; HKDC1 inhibitor: -4; IMP-1 inh: -2; ATG4B inhibitor: -7

Results for Cc1cc(Oc2ccc(OCC(N)=O)nn2)nc(Cl)n1 ?
PvdQ inh: 19; VIM-2 inhibitor: -1; MIN6 prolif: 2; HKDC1 inhibitor: -9; IMP-1 inh: -3; ATG4B inhibitor: -3

How did CCC1CCc2sc(C(=O)OCC(=O)N(CCOC)c3c(N)n(Cc4ccccc4)c(=O)[nH]c3=O)cc2C1 (stereo not drawn) do in these assays?
PvdQ inh: -16; MIN6 prolif: 2; HKDC1 inhibitor: 0; ATG4B inhibitor: -23

Results for COc1ccccc1C(=O)NC(C)c1ccc(-n2ccnc2)cc1 (stereo not drawn) ?
PvdQ inh: 10; VIM-2 inhibitor: 1; MIN6 prolif: -2; HKDC1 inhibitor: 2; IMP-1 inh: -6; ATG4B inhibitor: -5

Results for O=C(CSc1n[nH]c(-c2ccncc2)n1)Nc1ccc(Cl)c(C(=O)O)c1 ?
PvdQ inh: -3; VIM-2 inhibitor: 1; MIN6 prolif: -1; HKDC1 inhibitor: 2; IMP-1 inh: -4; ATG4B inhibitor: 2

What do the screens show for `NC(=O)c1ccc(OCC(F)(F)C(F)(F)C(F)(F)C(F)(F)C(F)(F)C(F)F)cc1`?
PvdQ inh: -7; VIM-2 inhibitor: -2; MIN6 prolif: 0; HKDC1 inhibitor: -3; IMP-1 inh: -3; ATG4B inhibitor: 91*; PLA2 counter: 92*

What do the screens show for `COc1cc(NC(=O)c2ccc(Cl)cc2)c(OC)cc1NC(=O)CN1CCCCC1`?
PvdQ inh: 2; VIM-2 inhibitor: -2; MIN6 prolif: -2; HKDC1 inhibitor: 1; IMP-1 inh: -3; ATG4B inhibitor: -2

How did Cc1ccc(-c2csc(NC(=O)c3ccccc3F)c2C(=O)O)cc1 do in these assays?
PvdQ inh: -7; VIM-2 inhibitor: 4; MIN6 prolif: -5; HKDC1 inhibitor: 14; IMP-1 inh: 0; ATG4B inhibitor: 55*; PLA2 counter: 58*

What do the screens show for `Oc1ccccc1-c1cc(-c2ccccc2Cl)[nH]n1`?
PvdQ inh: 3; VIM-2 inhibitor: -7; MIN6 prolif: -5; HKDC1 inhibitor: 5; IMP-1 inh: -4; ATG4B inhibitor: 56*; PLA2 counter: 68*

Results for O=C(c1ccco1)N1CCN(c2nc(C3CC3)nc3sc4c(c23)CCCC4)CC1 ?
PvdQ inh: -8; VIM-2 inhibitor: 3; MIN6 prolif: -5; HKDC1 inhibitor: 1; IMP-1 inh: -1; ATG4B inhibitor: 93*; PLA2 counter: 91*

How did O=C(Nc1ccc([N+](=O)[O-])cc1)c1ccccc1F do in these assays?
PvdQ inh: -9; VIM-2 inhibitor: -4; MIN6 prolif: 2; HKDC1 inhibitor: 2; IMP-1 inh: -2; ATG4B inhibitor: 3

Results for Cc1ccc(-n2cccc2/C=C2/C(=N)N3C(=NC2=O)SN=C3S(C)(=O)=O)cc1Cl ?
PvdQ inh: 2; VIM-2 inhibitor: 0; HKDC1 inhibitor: 1; IMP-1 inh: -1; ATG4B inhibitor: 65*; PLA2 counter: 52*

What do the screens show for `C#CCOc1ccccc1C(N)=O`?
VIM-2 inhibitor: 0; MIN6 prolif: -1; HKDC1 inhibitor: -2; IMP-1 inh: -1; ATG4B inhibitor: -3

What do the screens show for `CCc1nnc(NS(=O)(=O)c2ccc(NC(=O)c3cccc(Cl)c3)cc2)s1`?
PvdQ inh: -12; VIM-2 inhibitor: -1; MIN6 prolif: 0; HKDC1 inhibitor: 3; IMP-1 inh: -5; ATG4B inhibitor: -3
